Experimental data published in ChEMBL document CHEMBL5058577, “EUbOPEN Chemogenomics Library 2 (Multiplex)” (2022).

Test system: Fibroblast
Test: Multiplex assay against human fibroblast
Assay type: toxicity, cell-based
Outline: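 Live cells were stained at seeding with Hoechst33342, BioTracker Green Microtubule Cytoskeleton Dye, MitoTracker Red and Annexin V Alexa Fluor 680. Following compound addition, they were imaged on a CQ1 microscope at 37°C and 5% CO2 and gated by CellPathfinder machine learning into Hoechst high-intensity objects or normal cells, with normal cells split into healthy, pyknosed or fragmented nuclei and pyknosed cells into mitotic or apoptotic. Tubulin, mitochondrial-mass and membrane-permeability phenotypes are per cents of healthy-nucleus cells.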

[1] = 12 h, 1 µM, compound concentration 1 uM, replicate 1
[2] = 12 h, 1 µM, compound concentration 1 uM, replicate 2
[3] = 12 h, 10 µM, compound concentration 10 uM, replicate 1
[4] = 12 h, 10 µM, compound concentration 10 uM, replicate 2
[5] = 24 h, 1 µM, compound concentration 1 uM, replicate 1
[6] = 24 h, 1 µM, compound concentration 1 uM, replicate 2
[7] = 24 h, 10 µM, compound concentration 10 uM, replicate 1
[8] = 24 h, 10 µM, compound concentration 10 uM, replicate 2
[9] = 48 h, 1 µM, compound concentration 1 uM, replicate 1
[10] = 48 h, 1 µM, compound concentration 1 uM, replicate 2
[11] = 48 h, 10 µM, compound concentration 10 uM, replicate 1
[12] = 48 h, 10 µM, compound concentration 10 uM, replicate 2

**Q.** Which “Population Apoptotic (%)” value [1] does the source give for `COc1ccccc1N1CCN(C[C@@H](C(=O)NC(C)(C)C)c2ccccc2)CC1.Cl.Cl` here?
**A.** 43%

**Q.** And the “Population Fragmented Nuclei (%)” value [1]?
**A.** 12%

**Q.** And the “Population Healthy Nuclei (%)” value [1]?
**A.** 70%

**Q.** And the “Population Hoechst High Intensity Objects (%)” value [1]?
**A.** 2%

**Q.** And the “Population Membrane Permeable-Phenotype (%)” value [1]?
**A.** 0%

**Q.** What about the “Population Mitochondria Different-Phenotype (%)” value [1] of the same compound?
**A.** 8%

**Q.** What about the “Population Mitotic Cells (%)” value [1] of the same compound?
**A.** 56%

**Q.** And the “Population Normal (%)” value [1]?
**A.** 97%

**Q.** And the “Population Pyknosed Nuclei (%)” value [1]?
**A.** 16%

**Q.** What about the “Population Tubulin-Different-Phenotype (%)” value [1] of the same compound?
**A.** 37%

**Q.** What about the “Total Cell Count” value [1] of the same compound?
**A.** 141

**Q.** And the “Population Apoptotic (%)” value [2]?
**A.** 40%

**Q.** What about the “Population Fragmented Nuclei (%)” value [2] of the same compound?
**A.** 25%

**Q.** And the “Population Healthy Nuclei (%)” value [2]?
**A.** 43%

**Q.** What about the “Population Hoechst High Intensity Objects (%)” value [2] of the same compound?
**A.** 5%

**Q.** And the “Population Mitochondria Different-Phenotype (%)” value [2]?
**A.** 4%

**Q.** What about the “Population Mitotic Cells (%)” value [2] of the same compound?
**A.** 60%

**Q.** And the “Population Normal (%)” value [2]?
**A.** 94%

**Q.** What about the “Population Pyknosed Nuclei (%)” value [2] of the same compound?
**A.** 30%

**Q.** And the “Population Tubulin-Different-Phenotype (%)” value [2]?
**A.** 43%

**Q.** And the “Total Cell Count” value [2]?
**A.** 155

**Q.** And the “Population Apoptotic (%)” value [3]?
**A.** 50%

**Q.** And the “Population Fragmented Nuclei (%)” value [3]?
**A.** 20%

**Q.** And the “Population Healthy Nuclei (%)” value [3]?
**A.** 59%

**Q.** And the “Population Hoechst High Intensity Objects (%)” value [3]?
**A.** 5%

**Q.** What about the “Population Membrane Permeable-Phenotype (%)” value [3] of the same compound?
**A.** 1%

**Q.** What about the “Population Mitochondria Different-Phenotype (%)” value [3] of the same compound?
**A.** 20%

**Q.** What about the “Population Mitotic Cells (%)” value [3] of the same compound?
**A.** 50%

**Q.** And the “Population Normal (%)” value [3]?
**A.** 94%

**Q.** What about the “Population Pyknosed Nuclei (%)” value [3] of the same compound?
**A.** 20%

**Q.** And the “Population Tubulin-Different-Phenotype (%)” value [3]?
**A.** 66%

**Q.** And the “Total Cell Count” value [3]?
**A.** 134

**Q.** And the “Population Apoptotic (%)” value [4]?
**A.** 48%

**Q.** What about the “Population Fragmented Nuclei (%)” value [4] of the same compound?
**A.** 32%

**Q.** What about the “Population Healthy Nuclei (%)” value [4] of the same compound?
**A.** 42%

**Q.** And the “Population Membrane Permeable-Phenotype (%)” value [4]?
**A.** 6%

**Q.** What about the “Population Mitochondria Different-Phenotype (%)” value [4] of the same compound?
**A.** 12%

**Q.** And the “Population Mitotic Cells (%)” value [4]?
**A.** 51%

**Q.** What about the “Population Pyknosed Nuclei (%)” value [4] of the same compound?
**A.** 24%

**Q.** And the “Population Tubulin-Different-Phenotype (%)” value [4]?
**A.** 70%

**Q.** What about the “Total Cell Count” value [4] of the same compound?
**A.** 116

**Q.** What about the “Population Apoptotic (%)” value [5] of the same compound?
**A.** 50%

**Q.** And the “Population Fragmented Nuclei (%)” value [5]?
**A.** 12%

**Q.** What about the “Population Healthy Nuclei (%)” value [5] of the same compound?
**A.** 73%

**Q.** What about the “Population Hoechst High Intensity Objects (%)” value [5] of the same compound?
**A.** 2%

**Q.** And the “Population Membrane Permeable-Phenotype (%)” value [5]?
**A.** 0%

**Q.** And the “Population Mitochondria Different-Phenotype (%)” value [5]?
**A.** 15%

**Q.** What about the “Population Mitotic Cells (%)” value [5] of the same compound?
**A.** 50%

**Q.** What about the “Population Normal (%)” value [5] of the same compound?
**A.** 97%

**Q.** And the “Population Pyknosed Nuclei (%)” value [5]?
**A.** 14%

**Q.** What about the “Population Tubulin-Different-Phenotype (%)” value [5] of the same compound?
**A.** 32%

**Q.** What about the “Total Cell Count” value [5] of the same compound?
**A.** 143

**Q.** What about the “Population Fragmented Nuclei (%)” value [6] of the same compound?
**A.** 24%

**Q.** And the “Population Healthy Nuclei (%)” value [6]?
**A.** 55%

**Q.** And the “Population Hoechst High Intensity Objects (%)” value [6]?
**A.** 3%

**Q.** What about the “Population Membrane Permeable-Phenotype (%)” value [6] of the same compound?
**A.** 8%

**Q.** What about the “Population Mitochondria Different-Phenotype (%)” value [6] of the same compound?
**A.** 3%

**Q.** And the “Population Normal (%)” value [6]?
**A.** 96%

**Q.** And the “Population Pyknosed Nuclei (%)” value [6]?
**A.** 19%

**Q.** And the “Population Tubulin-Different-Phenotype (%)” value [6]?
**A.** 50%

**Q.** And the “Total Cell Count” value [6]?
**A.** 151

**Q.** What about the “Population Apoptotic (%)” value [7] of the same compound?
**A.** 83%

**Q.** What about the “Population Fragmented Nuclei (%)” value [7] of the same compound?
**A.** 19%

**Q.** What about the “Population Healthy Nuclei (%)” value [7] of the same compound?
**A.** 65%

**Q.** And the “Population Hoechst High Intensity Objects (%)” value [7]?
**A.** 8%

**Q.** What about the “Population Membrane Permeable-Phenotype (%)” value [7] of the same compound?
**A.** 0%

**Q.** What about the “Population Mitochondria Different-Phenotype (%)” value [7] of the same compound?
**A.** 37%

**Q.** What about the “Population Mitotic Cells (%)” value [7] of the same compound?
**A.** 16%

**Q.** And the “Population Normal (%)” value [7]?
**A.** 91%

**Q.** And the “Population Pyknosed Nuclei (%)” value [7]?
**A.** 14%

**Q.** And the “Population Tubulin-Different-Phenotype (%)” value [7]?
**A.** 63%

**Q.** What about the “Total Cell Count” value [7] of the same compound?
**A.** 132

**Q.** And the “Population Apoptotic (%)” value [8]?
**A.** 40%

**Q.** And the “Population Fragmented Nuclei (%)” value [8]?
**A.** 39%

**Q.** What about the “Population Healthy Nuclei (%)” value [8] of the same compound?
**A.** 41%

**Q.** And the “Population Hoechst High Intensity Objects (%)” value [8]?
**A.** 3%

**Q.** What about the “Population Membrane Permeable-Phenotype (%)” value [8] of the same compound?
**A.** 8%

**Q.** What about the “Population Mitochondria Different-Phenotype (%)” value [8] of the same compound?
**A.** 8%

**Q.** And the “Population Mitotic Cells (%)” value [8]?
**A.** 59%

**Q.** And the “Population Normal (%)” value [8]?
**A.** 96%

**Q.** And the “Population Pyknosed Nuclei (%)” value [8]?
**A.** 19%

**Q.** What about the “Population Tubulin-Different-Phenotype (%)” value [8] of the same compound?
**A.** 76%

**Q.** And the “Total Cell Count” value [8]?
**A.** 116

**Q.** And the “Population Apoptotic (%)” value [9]?
**A.** 84%

**Q.** And the “Population Fragmented Nuclei (%)” value [9]?
**A.** 18%

**Q.** What about the “Population Healthy Nuclei (%)” value [9] of the same compound?
**A.** 71%

**Q.** What about the “Population Hoechst High Intensity Objects (%)” value [9] of the same compound?
**A.** 5%

**Q.** And the “Population Membrane Permeable-Phenotype (%)” value [9]?
**A.** 1%

**Q.** What about the “Population Mitochondria Different-Phenotype (%)” value [9] of the same compound?
**A.** 12%

**Q.** And the “Population Mitotic Cells (%)” value [9]?
**A.** 15%

**Q.** What about the “Population Normal (%)” value [9] of the same compound?
**A.** 94%

**Q.** And the “Population Pyknosed Nuclei (%)” value [9]?
**A.** 10%

**Q.** What about the “Population Tubulin-Different-Phenotype (%)” value [9] of the same compound?
**A.** 34%

**Q.** And the “Total Cell Count” value [9]?
**A.** 138

**Q.** And the “Population Apoptotic (%)” value [10]?
**A.** 60%

**Q.** What about the “Population Fragmented Nuclei (%)” value [10] of the same compound?
**A.** 31%

**Q.** And the “Population Healthy Nuclei (%)” value [10]?
**A.** 52%

**Q.** What about the “Population Membrane Permeable-Phenotype (%)” value [10] of the same compound?
**A.** 5%

**Q.** What about the “Population Mitochondria Different-Phenotype (%)” value [10] of the same compound?
**A.** 5%

**Q.** And the “Population Mitotic Cells (%)” value [10]?
**A.** 40%

**Q.** And the “Population Pyknosed Nuclei (%)” value [10]?
**A.** 15%

**Q.** What about the “Population Tubulin-Different-Phenotype (%)” value [10] of the same compound?
**A.** 56%

**Q.** And the “Total Cell Count” value [10]?
**A.** 171

**Q.** And the “Population Apoptotic (%)” value [11]?
**A.** 84%

**Q.** What about the “Population Fragmented Nuclei (%)” value [11] of the same compound?
**A.** 18%

**Q.** What about the “Population Healthy Nuclei (%)” value [11] of the same compound?
**A.** 63%

**Q.** And the “Population Hoechst High Intensity Objects (%)” value [11]?
**A.** 14%

**Q.** What about the “Population Membrane Permeable-Phenotype (%)” value [11] of the same compound?
**A.** 0%

**Q.** And the “Population Mitochondria Different-Phenotype (%)” value [11]?
**A.** 34%

**Q.** And the “Population Mitotic Cells (%)” value [11]?
**A.** 15%

**Q.** What about the “Population Normal (%)” value [11] of the same compound?
**A.** 85%

**Q.** What about the “Population Pyknosed Nuclei (%)” value [11] of the same compound?
**A.** 18%

**Q.** And the “Population Tubulin-Different-Phenotype (%)” value [11]?
**A.** 65%

**Q.** What about the “Total Cell Count” value [11] of the same compound?
**A.** 122

**Q.** And the “Population Apoptotic (%)” value [12]?
**A.** 44%

**Q.** And the “Population Fragmented Nuclei (%)” value [12]?
**A.** 50%

**Q.** And the “Population Healthy Nuclei (%)” value [12]?
**A.** 41%

**Q.** And the “Population Hoechst High Intensity Objects (%)” value [12]?
**A.** 3%

**Q.** What about the “Population Membrane Permeable-Phenotype (%)” value [12] of the same compound?
**A.** 8%

**Q.** What about the “Population Mitochondria Different-Phenotype (%)” value [12] of the same compound?
**A.** 8%

**Q.** And the “Population Mitotic Cells (%)” value [12]?
**A.** 55%

**Q.** What about the “Population Normal (%)” value [12] of the same compound?
**A.** 96%

**Q.** And the “Population Pyknosed Nuclei (%)” value [12]?
**A.** 7%

**Q.** What about the “Population Tubulin-Different-Phenotype (%)” value [12] of the same compound?
**A.** 67%
